Active and inactive are the calls of the source. The calls are words filed in the database; no cut-off is given here.

For data set [1], the system named is Semliki Forest virus. In words: Antiviral activity against SFV infected in BHK cells assessed as surviving virus fraction at 50 uM after 14 hrs by luciferase reporter gene assay. The class given is functional. On the set-up: scale not given here.
For data set [2], the system named is Semliki Forest virus. In words: Antiviral activity against SFV infected in BHK cells after 14 hrs by luciferase reporter gene assay. The class given is functional, organism-based. Put shortly: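 SFV-Rluc reporter virus from infectious cDNA clone; BHK-21 cells infected at low multiplicity (0.001 PFU/cell) and incubated 14 h, spanning over 2 infectious cycles. Serial dilutions of each derivative tested. Luciferase read-out as surviving virus fraction. IC50 from a sigmoidal dose-response fit; means ± SD, n = 6. 3′-Amino-3′-deoxyadenosine (20 µM) served as screen positive control.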
Background: Reporter assays use an easily measured gene product as a stand-in for the process of interest.

A short description of data set [3]: Cytotoxicity against human HuH7 cells assessed as cell viability at 50 uM after 24 hrs.
Data set [4] can be described thus: Cytotoxicity against human HuH7 cells assessed as cell viability at 500 uM after 24 hrs. Format: cell-based, Huh-7. Particulars: read-out: Activity. The method, boiled down: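 Huh-7 human hepatocellular carcinoma cells exposed 24 h to derivative at 500 µM in an extended cytotoxicity analysis. Viability measured as intracellular ATP content and reported as surviving fraction.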

For the next data set, the system named is Sindbis virus. In words: Antiviral activity against Sindbis virus infected in BHK cells assessed as inhibition of RNA synthesis after 14 hrs by [3H]uridine incorporation assay. The class given is functional, organism-based. Put shortly:
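Sindbis virus from infectious cDNA clone grown in BHK-21 cells. Viral RNA synthesis rate measured by [3H]-uridine labeling. Serial compound dilutions from 16 pM to 50 µM. IC50 from nonlinear regression to sigmoidal dose-response curves; means ± SD, n = 4.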

Data set [5] concerns Semliki Forest virus. The data set can be described thus: Antiviral activity against SFV infected in BHK cells assessed as decrease in surviving virus fraction at 50 uM treated during time of viral adsorption for 1 hr measured after 5 hrs by luciferase reporter gene assay. The class given is functional, organism-based. Put shortly:
(§1)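 Time-of-addition run with SFV-Rluc at high multiplicity (5 PFU/cell) in BHK-21 cultures, covering a single replication cycle. Compound present throughout (0-5 h), only during adsorption (0-1 h), at 1-5 h, or at 2-5 h. Surviving fraction is the remaining Renilla luciferase activity, read at 5 h per legend (4.5 h in text); means ± SD, n = 4.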

The subject of data set [6] is Semliki Forest virus. The data set can be described thus: Antiviral activity against SFV infected in BHK cells assessed as decrease in surviving virus fraction at 50 uM treated 1 hr after viral adsorption measured after 5 hrs by luciferase reporter gene assay. Format: functional, organism-based. Put shortly: as §1
In data set [7] the test system is Semliki Forest virus. The data set can be described thus: Antiviral activity against SFV infected in BHK cells assessed as decrease in surviving virus fraction at 50 uM treated 2 hr after viral adsorption measured after 5 hrs by luciferase reporter gene assay. Format: functional, organism-based. The method, boiled down: as §1
For data set [8], the system named is Semliki Forest virus. In words: Antiviral activity against SFV infected in BHK cells assessed as decrease in surviving virus fraction at 200 uM treated during time of viral adsorption for 1 hr measured after 5 hrs by luciferase reporter gene assay. The class given is functional, organism-based. Put shortly: as §1
Data set [9] deals with Semliki Forest virus. The data set can be described thus: Antiviral activity against SFV infected in BHK cells assessed as decrease in surviving virus fraction at 200 uM treated 1 hr after viral adsorption measured after 5 hrs by luciferase reporter gene assay. The class given is functional, organism-based. Put shortly: as §1
Data set [10] relates to Semliki Forest virus. The data set can be described thus: Antiviral activity against SFV infected in BHK cells assessed as surviving virus fraction at 50 uM after 14 hrs by luciferase reporter gene assay in presence of 50 ug/ml guanosine. Format: functional, organism-based.
For data set [11], the system named is Semliki Forest virus. The data set can be described thus: Antiviral activity against SFV infected in BHK cells assessed as decrease in surviving virus fraction at 200 uM treated 2 hr after viral adsorption measured after 5 hrs by luciferase reporter gene assay. Format: functional, organism-based. The method, boiled down: as §1
For data set [12], the system named is Semliki Forest virus. In words: Antiviral activity against SFV infected in BHK cells assessed as surviving virus fraction at 200 uM after 14 hrs by luciferase reporter gene assay in presence of 50 ug/ml guanosine. The class given is functional, organism-based.
Data set [13] has as its system Semliki Forest virus. The data set can be described thus: Antiviral activity against SFV infected in BHK cells assessed as surviving virus fraction at 20 uM after 14 hrs by luciferase reporter gene assay. Format: functional. Put shortly:
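BHK-21 cells were infected with the luciferase marker virus SFV-Rluc, made from an infectious cDNA clone, at a low multiplicity of 0.001 PFU/cell. Infection ran through more than 2 infectious cycles over a 14 h incubation, and the read-out was luciferase reporter activity. The surviving fraction was the percentage of viral replication remaining. The screen was automated and run in triplicate.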

On to `C=C(C)[C@@H]1CC[C@]2(COC3CCCCO3)CC[C@]3(C)[C@H](CC[C@@H]4[C@@]5(C)CC[C@H](O)C(C)(C)[C@@H]5CC[C@]43C)[C@@H]12` (stereo not given in full), for which the Activity with Semliki Forest virus [1] was determined as 11%. The IC50 with Semliki Forest virus [2] (read-out: IC50) is 17.2 µM; in the data set on Semliki Forest virus [2] (read-out: pIC50 (converted)) it was 17.4 µM; in the data set on Sindbis virus (read-out: IC50) it was 1.9 µM; with Sindbis virus (read-out: pIC50 (converted)), 1.91 µM. Besides, in [3], the viability at 24 h, 50 µM stood at 92%. The viability at 24 h, 500 µM in data set [4] is more than 80%. For the same molecule, the result in the data set on Semliki Forest virus [5] and in the data set with Semliki Forest virus [8] was inactive. Moreover, the outcome with Semliki Forest virus [6], in the data set on Semliki Forest virus [7], with Semliki Forest virus [9] and in the data set on Semliki Forest virus [10] was Active.

For the molecule `C=C(C)[C@@H]1CC[C@]2(COC3CCCCO3)CC[C@]3(C)[C@H](CC[C@@H]4[C@@]5(C)CC[C@H](OC(C)=O)C(C)(C)[C@@H]5CC[C@]43C)[C@@H]12` (stereo not given in full), the Activity in the data set on Semliki Forest virus [1] is 10%. Also, the IC50 in the data set with Semliki Forest virus [2] (read-out: IC50) was 24.7 µM; in the data set on Semliki Forest virus [2] (read-out: pIC50 (converted)) it was 24.5 µM. Besides, the viability at 24 h, 50 µM in [3] was found to be 91%. The viability at 24 h, 500 µM in data set [4] is more than 80%.

Turning to `C=C(C)[C@@H]1CC[C@]2(CO)CC[C@]3(C)[C@H](CC[C@@H]4[C@@]5(C)CC[C@H](O)C(C)(C)[C@@H]5CC[C@]43C)[C@@H]12` [BETULIN], the Activity with Semliki Forest virus [1] is reported as 7%. The IC50 in the data set on Semliki Forest virus [2] (read-out: IC50) is 45.5 µM; with Semliki Forest virus [2] (read-out: pIC50 (converted)) it was 45.7 µM. Besides, the viability at 24 h, 50 µM in data set [3] was found to be 83%. Further, in [4], the viability at 24 h, 500 µM was more than 80%.

In the case of `C=C(C)[C@@H]1CC[C@]2(C(=O)O)CC[C@]3(C)[C@H](CC[C@@H]4[C@@]5(C)CC[C@H](O)C(C)(C)[C@@H]5CC[C@]43C)[C@@H]12` [BETULINIC ACID], in the data set on Semliki Forest virus [1], the Activity came to 18%. The IC50 in the data set on Semliki Forest virus [2] (read-out: IC50) was 14.6 µM; in the data set on Semliki Forest virus [2] (read-out: pIC50 (converted)), 14.5 µM; in the data set on Sindbis virus (read-out: IC50) it was 0.5 µM; with Sindbis virus (read-out: pIC50 (converted)), 0.457 µM. Besides, in [3], the viability at 24 h, 50 µM amounted to 123%. In addition, the viability at 24 h, 500 µM in data set [4] was more than 80%. Besides, the result with Semliki Forest virus [5] and in the data set on Semliki Forest virus [8] was inactive. Further, the result with Semliki Forest virus [6], in the data set with Semliki Forest virus [7], in the data set on Semliki Forest virus [9], in the data set with Semliki Forest virus [11] and in the data set on Semliki Forest virus [10] was Active.

As for `CC(=O)OC[C@]12CC[C@]3(C(C)C)C1=C1[C@H](C[C@@H]4[C@@]5(C)CC[C@H](OC(C)=O)C(C)(C)[C@@H]5CC[C@@]4(C)[C@]1(C)CC2)n1c(=O)n(Cc2ccccc2)c(=O)n13`, the Activity in the data set with Semliki Forest virus [1] is on record as 1%. For the same molecule, the results for the IC50 in the data set with Semliki Forest virus [2] (read-out: IC50) and in the data set on Semliki Forest virus [2] (read-out: pIC50 (converted)) were 35.9 µM and 36.3 µM, respectively. The viability at 24 h, 50 µM in [3] worked out at 101%. Further, in data set [4], the viability at 24 h, 500 µM was more than 80%.

On to `NC(=O)c1ncn([C@@H]2O[C@H](CO)[C@@H](O)[C@H]2O)n1` [RIBAVIRIN], for which the values for the IC50 with Semliki Forest virus [2] (read-out: IC50) and with Semliki Forest virus [2] (read-out: pIC50 (converted)) were 95.1 µM and 95.5 µM, respectively. Besides, the outcome with Semliki Forest virus [12] was inactive.

For `Nc1ncnc2c1ncn2[C@@H]1O[C@H](CO)[C@@H](N)[C@H]1O`, the IC50 with Semliki Forest virus [2] (read-out: IC50) amounted to 18 µM. Further, in the data set with Semliki Forest virus [13], the Activity is recorded as 12%.

Regarding `CC(=O)OC[C@]12CC[C@]3(C(C)C)C1=C1[C@H](C[C@@H]4[C@@]5(C)CC[C@H](OC(C)=O)C(C)(C)[C@@H]5CC[C@@]4(C)[C@]1(C)CC2)n1c(=O)n(-c2ccccc2)c(=O)n13`, the Activity in the data set with Semliki Forest virus [1] is given as 13%. For the same molecule, the IC50 in the data set with Semliki Forest virus [2] (read-out: IC50) is 19.7 µM; in the data set with Semliki Forest virus [2] (read-out: pIC50 (converted)), 19.5 µM; with Sindbis virus (read-out: IC50), 6.1 µM; in the data set with Sindbis virus (read-out: pIC50 (converted)), 6.17 µM. Besides, in data set [3], the viability at 24 h, 50 µM was determined as 87%. Also, the viability at 24 h, 500 µM in [4] is more than 80%. The result with Semliki Forest virus [5] and with Semliki Forest virus [8] was inactive. The outcome in the data set on Semliki Forest virus [6], in the data set with Semliki Forest virus [7], in the data set with Semliki Forest virus [9] and with Semliki Forest virus [10] was Active.

For the molecule `C=C(C)[C@@H]1CC[C@]2(COC(C)=O)CC[C@]3(C)[C@H](CC[C@@H]4[C@@]5(C)CC[C@H](O)C(C)(C)[C@@H]5CC[C@]43C)[C@@H]12`, in the data set with Semliki Forest virus [1], the Activity is 3%. The IC50 is 12.1 µM in the data set with Semliki Forest virus [2] (read-out: IC50) and 12 µM with Semliki Forest virus [2] (read-out: pIC50 (converted)). The viability at 24 h, 50 µM in data set [3] was found to be 87%. In addition, the viability at 24 h, 500 µM in [4] is more than 80%.

As to `CC(=O)OC[C@]12CC[C@]3(C(C)C)C1=C1[C@H](C[C@@H]4[C@@]5(C)CC[C@H](OC(C)=O)C(C)(C)[C@@H]5CC[C@@]4(C)[C@]1(C)CC2)n1c(=O)n(-c2cccc([N+](=O)[O-])c2)c(=O)n13`, the Activity in the data set with Semliki Forest virus [1] amounted to 3%. The IC50 in the data set on Semliki Forest virus [2] (read-out: IC50) and with Semliki Forest virus [2] (read-out: pIC50 (converted)) was 22.9 µM throughout. For the same molecule, in data set [3], the viability at 24 h, 50 µM was 108%. In addition, in [4], the viability at 24 h, 500 µM was more than 80%.
